Experimental data reported in PMC12667952 (bioRxiv, 2025).
Positions count from the first letter of the chain named. Like-named read-outs stand apart in the source and are kept apart here.

Assays:
[1] = cited from earlier work
[2] = target: T1, hGlyT2^D633E (Homo sapiens, UniProt Q9Y345, D633E); assay: Reversibility; format: cell-based
T1 sequence (Q9Y345 1-797 D633E): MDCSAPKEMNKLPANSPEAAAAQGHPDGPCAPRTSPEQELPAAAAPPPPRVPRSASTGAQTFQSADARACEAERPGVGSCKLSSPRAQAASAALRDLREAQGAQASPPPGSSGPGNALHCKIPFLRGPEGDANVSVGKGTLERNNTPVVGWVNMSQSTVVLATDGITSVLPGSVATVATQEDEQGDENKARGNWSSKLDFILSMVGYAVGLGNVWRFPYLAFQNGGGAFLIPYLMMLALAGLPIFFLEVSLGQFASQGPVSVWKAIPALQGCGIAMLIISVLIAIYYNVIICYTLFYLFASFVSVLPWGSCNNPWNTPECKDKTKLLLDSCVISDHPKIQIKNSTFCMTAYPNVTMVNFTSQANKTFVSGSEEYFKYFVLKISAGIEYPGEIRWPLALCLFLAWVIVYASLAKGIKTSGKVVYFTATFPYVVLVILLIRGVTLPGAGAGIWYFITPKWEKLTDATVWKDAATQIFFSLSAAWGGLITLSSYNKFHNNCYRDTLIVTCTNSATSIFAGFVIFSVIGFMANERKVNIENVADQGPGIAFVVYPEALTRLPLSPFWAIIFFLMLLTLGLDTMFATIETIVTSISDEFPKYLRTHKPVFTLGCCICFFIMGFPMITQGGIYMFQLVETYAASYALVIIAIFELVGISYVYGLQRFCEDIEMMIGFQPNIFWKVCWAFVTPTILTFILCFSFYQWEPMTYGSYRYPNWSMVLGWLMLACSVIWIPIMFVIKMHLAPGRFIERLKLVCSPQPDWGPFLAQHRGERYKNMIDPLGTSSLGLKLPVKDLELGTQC

[3] = system: mice; settings: 50 mg/kg; cited from earlier work
[4] = system: mice; settings: 50 mg/kg; cited from earlier work; remark: listed apart in the source
[5] = target: T1, hGlyT2^D633E; format: cell-based
[6] = target: T2, hGlyT2^WT (Homo sapiens, UniProt Q9Y345); assay: Reversibility; format: cell-based
T2 sequence (Q9Y345 1-797): T1 sequence (Q9Y345 1-797 D633E) with E633D
Summary of the method: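 Xenopus oocytes injected with 20 ng hGlyT2 WT cRNA and held 3–6 days at 18 °C. Glycine currents recorded by two-electrode voltage clamp at −60 mV. Test compound applied at a single concentration (10 μM maximum), then washed out. Recovery of 30 µM glycine-evoked currents followed to 30 min, normalised to pre-inhibitor current. n ≥ 5 from at least two frogs.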

[7] = target: T2, hGlyT2^WT; assay: Sodium dependence of inhibition of glycine transport currents; format: cell-based; settings: IC50 at 100 mM Na+, 100 mM Na+, 300 μM glycine
[8] = target: T3, hGlyT2^W215F (Homo sapiens, UniProt Q9Y345, W215F); format: cell-based
T3 sequence (Q9Y345 1-797 W215F): T1 sequence (Q9Y345 1-797 D633E) with W215F, E633D

[9] = target: T2, hGlyT2^WT; format: cell-based
[10] = target: T3, hGlyT2^W215F; assay: Reversibility; format: cell-based
[11] = system: C57BL/6J mice; assay: Conditioned place preference; format: in vivo, mouse; settings: 10 mg/kg, i.p., positive control
[12] = system: GlyT2; settings: read-out: IC50 for GlyT2; cited from earlier work
[13] = system: CCI mice; assay: Cold allodynia; format: in vivo, mouse; settings: control compound gabapentin 100 mg/kg, by 2-hour time point
Summary of the method: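 CCI mice tested 14 days after surgery. […] Acetone-evoked cold allodynia scored before surgery, at t = 0 before dosing, and at 0.5, 1, 1.5, 2, 4 and 6 h. Expressed as % of maximal possible responses. Two-way ANOVA with Dunnett's test versus vehicle.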

CCCCCCCC/C=C\CCCCCCCC(=O)N[C@H](CCCCN)C(=O)O [oleoyl-D-lysine]
Effects on inflammatory and acute nociceptive pain thresholds [1]: no effects

COc1cc(C(=O)NCC2(N(C)C)CCCC2)cc(OC)c1OCc1ccccc1 [ORG25543, 4-(benzyloxy)-N-{[1-(dimethylamino)cyclopentyl]methyl}-3,5-dimethoxybenzamide, reference compound]
Washout of inhibitor from hGlyT2^D633E [2]: recovery from ORG25543 within five minutes
Side effects coinciding with analgesic dose [3]: near-complete loss of rotarod performance, seizures and in one case, lethality
Mechanical allodynia [4]: reversed mechanical allodynia
Reduction in potency of inhibition, D633E versus WT [5]: ~ 14 fold
Glycine currents restored, of pre-inhibitor levels ([6]; after 30 minutes washout): 12.5%
Reversibility of inhibition (recovery of glycine-induced currents) ([6]; washout, hGlyT2^WT): minimal restoration of glycine-induced currents 30-minutes post-ORG25543
IC50 [7]: 17.6 nM
Decrease in potency of inhibition, W215F versus WT [8]: ~three-fold
IC50 [9]: 11.4 nM
Effects on inflammatory and acute nociceptive pain thresholds [1]: no effects
Washout of inhibitor from hGlyT2^W215F [10]: significantly increased the rate of ORG25543 washout

CN1CC[C@]23c4c5ccc(O)c4O[C@H]2[C@@H](O)C=C[C@H]3[C@H]1C5 [morphine, reference compound]
Preference for the paired chamber [11]: significant increase in preference for the paired chamber

CCCCOc1c(OC)cc(C(=O)NCC2(N(C)C)CCOCC2)cc1OC [opiranserin]
IC50 [12]: 860 nM

NCC1(CC(=O)O)CCCCC1 [Gabapentin, reference compound]
Peak reduction of response rate to acetone stimulus [13]: 75%
